From ChEMBL document CHEMBL4014350, “Alkoxyurea-Based Histone Deacetylase Inhibitors Increase Cisplatin Potency in Chemoresistant Cancer Cell Lines” (J Med Chem, 2017) come the findings set out here.

Calls of active or inactive are those of the source. No cut-off for these calls is given here.

Test [1] concerns CAL-27. In words: Potentiation of 0.316 uM cisplatin-induced cytotoxicity against human CAL27 cells assessed as decrease in cell viability by measuring combination index at 900 uM preincubated for 48 hrs followed by cisplatin treatment measured after 72 hrs by MTT assay. The test is classed as functional. The settings on record: in the assay text read “at 900 nM” for “at 900 uM”. The procedure, abridged: (§1)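 Cal27 and cisplatin-resistant Cal27CisR cells were preincubated with the HDAC inhibitor for 48 h, then given cisplatin in combination. Viability was read by MTT after 72 h. The combination index was computed by the Chou–Talalay method: CI > 1 is antagonism, CI = 1 is additive, and CI < 0.9 is synergism. Points with fraction affected below 0.20 were flagged.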

Test [2] concerns CAL-27. As to the kind of experiment: Potentiation of 5 uM cisplatin-induced cytotoxicity against human CAL27 cells assessed as decrease in cell viability by measuring combination index at 900 uM preincubated for 48 hrs followed by cisplatin treatment measured after 72 hrs by MTT assay. It is filed as functional. The settings on record: in the assay text read “at 900 nM” for “at 900 uM”. The procedure, abridged:
(§2)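 HDAC inhibitor was added 48 h before cisplatin, then cells were exposed to cisplatin for 72 h and viability was read by MTT assay. Combination index was computed by the Chou–Talalay method: CI > 1 is antagonism, CI = 1 additive, CI < 0.9 synergism. Points with fraction affected below 0.20 were flagged.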
(In general: Tetrazolium dyes change colour on reduction, which living cells bring about.)

Test [3] deals with T1, Histone deacetylase 1/6 (Homo sapiens) (UniProt Q13547+Q9UBN7). In words: Inhibition of HDAC1/HDAC6 in human Cal27CisR cells assessed as potentiation of 5 uM cisplatin-induced cytotoxicity by measuring combination index at 1000 uM preincubated for 48 hrs followed by cisplatin treatment measured after 72 hrs by MTT assay. The test is classed as cell-based. The method, boiled down:
as §1

The subject of test [4] is CAL-27. As to the kind of experiment: Induction of apoptosis in human CAL27 cells at 0.5 uM for 48 hrs by propidium iodide dye-based flow cytometry. It is filed as functional, cell-based. (In flow cytometry, cells or beads pass a laser one at a time.)
In test [5] the target is T1, Histone deacetylase 1/6 (Homo sapiens). In words: Inhibition of HDAC1/HDAC6 in human Cal27CisR cells assessed as potentiation of 3.16 uM cisplatin-induced cytotoxicity by measuring combination index at 2000 nM preincubated for 48 hrs followed by cisplatin treatment measured after 72 hrs by MTT assay.
In test [6] the test system is CAL-27. In words: Potentiation of cisplatin-induced cytotoxicity against human CAL27 cells assessed as fold reduction in cisplatin IC50 at 1 uM preincubated for 48 hrs followed by cisplatin treatment measured after 72 hrs by MTT assay relative to cisplatin alone. The test is classed as functional. The procedure, abridged:
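Cells were preincubated 48 h with HDAC inhibitor, then cisplatin was added over a concentration range for 72 h, with MTT read-out. Shift factor is cisplatin-alone IC50 divided by combination IC50. Data are mean ± SEM of pooled data from at least three independent experiments, each in triplicate. Significance was by t test (p < 0.05).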

A further test relates to Cal27CisR. As to the kind of experiment: Induction of apoptosis in human Cal27CisR cells at 0.5 uM for 48 hrs by propidium iodide dye-based flow cytometry. It is filed as functional, cell-based.
In test [7] the target is T1, Histone deacetylase 1/6 (Homo sapiens). As to the kind of experiment: Inhibition of HDAC1/HDAC6 in human Cal27CisR cells assessed as potentiation of 20 uM cisplatin-induced cytotoxicity by measuring combination index at 2000 nM preincubated for 48 hrs followed by cisplatin treatment measured after 72 hrs by MTT assay.
In test [8] the test system is CAL-27. In words: Potentiation of 2 uM cisplatin-induced cytotoxicity against human CAL27 cells assessed as decrease in cell viability by measuring combination index at 2000 uM preincubated for 48 hrs followed by cisplatin treatment measured after 72 hrs by MTT assay. The test is classed as functional. The settings on record: in the assay text read “at 2000 nM” for “at 2000 uM”. The procedure, abridged: as §2

The target of test [9] is T1, Histone deacetylase 1/6 (Homo sapiens). As to the kind of experiment: Inhibition of HDAC1/HDAC6 in human Cal27CisR cells assessed as potentiation of 3.16 uM cisplatin-induced cytotoxicity by measuring combination index at 1000 nM preincubated for 48 hrs followed by cisplatin treatment measured after 72 hrs by MTT assay.
For test [10], the system named is CAL-27. As to the kind of experiment: Potentiation of 5 uM cisplatin-induced cytotoxicity against human CAL27 cells assessed as decrease in cell viability by measuring combination index at 1000 uM preincubated for 48 hrs followed by cisplatin treatment measured after 72 hrs by MTT assay. It is filed as functional. The settings on record: in the assay text read “at 1000 nM” for “at 1000 uM”. The method, boiled down: as §2

In test [11] the target is T1, Histone deacetylase 1/6 (Homo sapiens). In words: Inhibition of HDAC1/HDAC6 in human Cal27CisR cells assessed as potentiation of 1 uM cisplatin-induced cytotoxicity by measuring combination index at 900 uM preincubated for 48 hrs followed by cisplatin treatment measured after 72 hrs by MTT assay. It is filed as cell-based. The method, boiled down:
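Cal27CisR cells preincubated 48 h with the HDAC inhibitor, then exposed to cisplatin for 72 h. Viability read by MTT. Combination index calculated by the Chou–Talalay method: CI > 1 antagonism, CI = 1 additive, CI < 0.9 synergism. Points with fraction affected below 0.20 are flagged. Values are the mean of three experiments.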

Test [12] relates to CAL-27. In words: Potentiation of 1 uM cisplatin-induced cytotoxicity against human CAL27 cells assessed as decrease in cell viability by measuring combination index at 1500 uM preincubated for 48 hrs followed by cisplatin treatment measured after 72 hrs by MTT assay. It is filed as functional. The settings on record: in the assay text read “at 1500 nM” for “at 1500 uM”. The method, boiled down: as §1

The subject of test [13] is CAL-27. As to the kind of experiment: Potentiation of 1 uM cisplatin-induced cytotoxicity against human CAL27 cells assessed as decrease in cell viability by measuring combination index at 900 uM preincubated for 48 hrs followed by cisplatin treatment measured after 72 hrs by MTT assay. It is filed as functional. The procedure, abridged:
as §2

Test [14] addresses T1, Histone deacetylase 1/6 (Homo sapiens). In words: Inhibition of HDAC1/HDAC6 in human Cal27CisR cells assessed as potentiation of 10 uM cisplatin-induced cytotoxicity by measuring combination index at 900 nM preincubated for 48 hrs followed by cisplatin treatment measured after 72 hrs by MTT assay.
Test [15] has the same target. In words: Inhibition of HDAC1/HDAC6 in human Cal27CisR cells assessed as potentiation of 10 uM cisplatin-induced cytotoxicity by measuring combination index at 1500 nM preincubated for 48 hrs followed by cisplatin treatment measured after 72 hrs by MTT assay.
For test [16], the system named is CAL-27. As to the kind of experiment: Potentiation of 0.5 uM cisplatin-induced cytotoxicity against human CAL27 cells assessed as decrease in cell viability by measuring combination index at 2000 uM preincubated for 48 hrs followed by cisplatin treatment measured after 72 hrs by MTT assay. It is filed as functional. The procedure, abridged: as §1
Test [17] concerns CAL-27. As to the kind of experiment: Potentiation of 1 uM cisplatin-induced cytotoxicity against human CAL27 cells assessed as decrease in cell viability by measuring combination index at 2000 uM preincubated for 48 hrs followed by cisplatin treatment measured after 72 hrs by MTT assay. It is filed as functional. The settings on record: in the assay text read “at 2000 nM” for “at 2000 uM”. The method, boiled down:
as §1

Test [18] concerns CAL-27. As to the kind of experiment: Potentiation of 2 uM cisplatin-induced cytotoxicity against human CAL27 cells assessed as decrease in cell viability by measuring combination index at 100 uM preincubated for 48 hrs followed by cisplatin treatment measured after 72 hrs by MTT assay. It is filed as functional. The settings on record: in the assay text read “at 100 nM” for “at 100 uM”. The procedure, abridged: as §2

T1 sequence (Q13547 whole entry, looked up): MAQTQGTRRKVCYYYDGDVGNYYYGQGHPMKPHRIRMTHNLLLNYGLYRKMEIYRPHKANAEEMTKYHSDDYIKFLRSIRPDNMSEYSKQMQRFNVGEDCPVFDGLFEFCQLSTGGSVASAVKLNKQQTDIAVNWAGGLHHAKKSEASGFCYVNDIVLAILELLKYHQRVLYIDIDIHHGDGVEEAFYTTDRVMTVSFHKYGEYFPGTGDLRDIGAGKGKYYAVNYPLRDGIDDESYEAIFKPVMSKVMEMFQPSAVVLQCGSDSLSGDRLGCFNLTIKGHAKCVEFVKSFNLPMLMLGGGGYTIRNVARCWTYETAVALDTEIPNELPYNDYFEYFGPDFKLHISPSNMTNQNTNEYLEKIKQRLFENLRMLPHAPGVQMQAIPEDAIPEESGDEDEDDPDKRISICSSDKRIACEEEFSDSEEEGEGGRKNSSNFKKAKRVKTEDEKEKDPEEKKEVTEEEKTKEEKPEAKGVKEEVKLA
T1 sequence (Q9UBN7 whole entry, looked up): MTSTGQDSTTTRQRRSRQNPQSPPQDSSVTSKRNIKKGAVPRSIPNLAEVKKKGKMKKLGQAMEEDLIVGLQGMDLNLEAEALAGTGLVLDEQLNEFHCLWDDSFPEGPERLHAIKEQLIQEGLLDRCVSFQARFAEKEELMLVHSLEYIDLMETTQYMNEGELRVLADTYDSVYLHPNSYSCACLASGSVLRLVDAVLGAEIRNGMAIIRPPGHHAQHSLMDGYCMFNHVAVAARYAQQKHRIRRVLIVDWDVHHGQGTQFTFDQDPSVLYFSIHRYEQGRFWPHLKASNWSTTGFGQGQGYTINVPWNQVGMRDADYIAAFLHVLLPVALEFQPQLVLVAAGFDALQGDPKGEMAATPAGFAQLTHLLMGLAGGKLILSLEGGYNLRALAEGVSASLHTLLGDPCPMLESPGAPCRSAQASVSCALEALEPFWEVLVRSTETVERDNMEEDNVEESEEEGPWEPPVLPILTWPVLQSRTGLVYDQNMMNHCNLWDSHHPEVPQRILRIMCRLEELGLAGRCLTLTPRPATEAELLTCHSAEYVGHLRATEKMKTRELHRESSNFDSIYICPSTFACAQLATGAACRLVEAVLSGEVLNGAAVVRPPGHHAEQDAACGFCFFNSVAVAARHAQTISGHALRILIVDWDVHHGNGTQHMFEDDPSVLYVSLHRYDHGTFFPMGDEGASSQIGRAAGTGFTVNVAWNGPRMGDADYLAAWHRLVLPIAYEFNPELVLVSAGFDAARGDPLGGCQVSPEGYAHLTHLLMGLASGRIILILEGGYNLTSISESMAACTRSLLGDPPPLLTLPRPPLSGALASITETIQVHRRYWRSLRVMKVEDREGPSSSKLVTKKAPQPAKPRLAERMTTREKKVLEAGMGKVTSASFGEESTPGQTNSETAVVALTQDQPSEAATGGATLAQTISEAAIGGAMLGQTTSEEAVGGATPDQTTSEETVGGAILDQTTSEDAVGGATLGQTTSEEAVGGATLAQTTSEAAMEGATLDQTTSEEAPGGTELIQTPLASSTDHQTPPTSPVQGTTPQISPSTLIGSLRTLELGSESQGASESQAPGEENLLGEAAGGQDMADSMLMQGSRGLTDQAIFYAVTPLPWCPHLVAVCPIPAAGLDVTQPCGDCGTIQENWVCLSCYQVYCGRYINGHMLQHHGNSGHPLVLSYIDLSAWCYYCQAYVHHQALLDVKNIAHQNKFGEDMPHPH

As to `COc1cc(NC(=O)NOCCCCCC(=O)NO)c2ncccc2c1`, the CI with CAL-27 [1] worked out at 0.77; with CAL-27 [2], 0.37; in test [3], 0.43; in test [5], 0.6; in test [7] it was 0.68; in the test with CAL-27 [8] it was 0.7. In addition, the CI in [9] was 0.63; in the test on CAL-27 [10], 0.4; in test [11] it was under 0.2; with CAL-27 [12], 0.64; in the test on CAL-27 [13], 0.54; in test [14], 0.43. The CI was determined as 0.51 in [15], 0.86 in the test with CAL-27 [16] and 0.75 in the test with CAL-27 [17]. In addition, the outcome in the test with CAL-27 [4] and in the test with Cal27CisR was inactive. Also, in the test on CAL-27 [6], the “fold change (FC)” value is recorded as 7.1.
Regarding `COc1cc(NC(=O)NOCCCCCC(=O)NO)c2nc(OC)cc(C)c2c1`, the CI in the test on CAL-27 [18] was determined as 0.31.
